From ChEMBL document CHEMBL1122970, “Synthesis and antitumor and antiviral activities of a series of 1-beta-D-ribofuranosyl-5-halocytosine (5-halocytidine) cyclic 3',5'-monophosphates” (1985)
“And” between values parts separate entries of the source, which are not always exact repeats. Identical values can stand only once. The source made the active and inactive calls. No cut-off for these calls is given here.

Experiments:
Human alphaherpesvirus 1 [1] = assay: Antiviral activity against Herpes simplex virus -1 strain KOS was evaluated in african green monkey kidney; format: functional
Human alphaherpesvirus 2 [2] = assay: In vitro antiviral activity against Herpes simplex virus -2 strain MS was evaluated in african green monkey kidney; format: functional
Human alphaherpesvirus 1 [3] = assay: In vitro antiviral activity against Herpes simplex virus -1 strain KOS was evaluated in african green monkey kidney; format: functional
Human alphaherpesvirus 2 [4] = assay: Antiviral activity against Herpes simplex virus -2 strain MS was evaluated in african green monkey kidney; format: functional
L1210 [5] = assay: In vitro antitumor activity against L1210 cell line in mice.; format: functional, Mus musculus
Summary of the method: (§1)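 Cells at 1 × 10⁶ cells/mL were incubated with filter-sterilized compound in growth medium, in duplicate, at log concentrations from 1 × 10⁻⁹ to 1 × 10⁻⁴ M. After 48 h at 37 °C, Coulter counts were taken and growth was expressed as a percentage of untreated controls. ID₅₀ is the concentration giving 50% growth inhibition.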

P388 [6] = assay: In vitro antitumor activity against P388 cell line in mice.; format: functional, Mus musculus; summary of the method: as §1
Human respirovirus 3 [7] = assay: In vitro antiviral activity against Para influenza virus type 3 strain C243 was evaluated in african green monkey kidney; format: functional
Vaccinia virus [8] = assay: Antiviral activity against Vaccinia virus strain Elstree was evaluated in african green monkey kidney; format: functional, Orthopoxvirus vaccinia
Vaccinia virus [9] = assay: In vitro antiviral activity against Vaccinia virus strain Elstree was evaluated in african green monkey kidney; format: functional, Orthopoxvirus vaccinia
Human respirovirus 3 [10] = assay: Antiviral activity against Para influenza virus type 3 strain C243 was evaluated in african green monkey kidney; format: functional
Vero = assay: In vitro cytotoxicity against Vero cells.; format: functional, Chlorocebus sabaeus
Coxsackievirus B1 [11] = assay: Antiviral activity against Coxsackie B1 strain HA 201468 was evaluated in african green monkey kidney; format: functional
Summary of the method: (§2)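 Confluent Vero monolayers (4 × 10⁴ cells/well, EMEM with 10% heat-inactivated newborn bovine serum, 24 h at 37 °C, 5% CO₂) were infected per well with Cox B1 200, Reo 3 470 or VSV 2 TCID₅₀ units. After 30 min adsorption, compound was added at seven 0.5-log steps, final 5 × 10⁻⁶ to 5 × 10⁻³ M, in duplicate wells. CPE was scored microscopically 0–4 at 72 h to give VR, and ED₅₀ was checked on crystal-violet-stained plates.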

Coxsackievirus B1 [12] = assay: In vitro antiviral activity against Coxsackie B1 strain HA 201468 was evaluated in african green monkey kidney; format: functional; summary of the method: as §2
L1210 [13] = assay: In vitro antitumor activity against L1210 cell line in mice; B indicates inactive at 10e-1 mmol/L; format: functional, cell-based; details: Mus musculus; summary of the method: as §1
P388 [14] = assay: In vitro antitumor activity against P388 cell line in mice; B indicates inactive at 10e-1 mmol/L; format: functional, cell-based; details: Mus musculus; summary of the method: as §1
[15] = system: Mammalian orthoreovirus 3; assay: Antiviral activity against Reovirus type 3 strain Abney was evaluated in african green monkey kidney; format: functional; summary of the method: as §2
[16] = system: Mammalian orthoreovirus 3; assay: In vitro antiviral activity against Reovirus type 3 strain Abney was evaluated in african green monkey kidney; format: functional; summary of the method: as §2
[17] = system: Vesicular stomatitis virus; assay: Antiviral activity against Vesicular stomatitis virus strain indiana was evaluated in african green monkey kidney; format: functional; summary of the method: as §2
[18] = system: Vesicular stomatitis virus; assay: In vitro antiviral activity against Vesicular stomatitis virus strain indiana was evaluated in african green monkey kidney; format: functional; summary of the method: as §2
Human alphaherpesvirus 1 [19] = assay: Antiviral activity against Herpes simplex virus -1 strain MS was evaluated in african green monkey kidney; format: functional

SMILES	ED50 (Human alphaherpesvirus 1 [1])	Virus rating (Human alphaherpesvirus 2 [2])	Virus rating (Human alphaherpesvirus 1 [3])	ED50 (Human alphaherpesvirus 2 [4])	ID50 (L1210 [5])	ID50 (P388 [6])	Virus rating (Human respirovirus 3 [7])	ED50 (Vaccinia virus [8])	Virus rating (Vaccinia virus [9])	ED50 (Human respirovirus 3 [10])	Cytotoxicity (Vero)	ED50 (Coxsackievirus B1 [11])	Virus rating (Coxsackievirus B1 [12])	ID50 (L1210 [13])	ID50 (P388 [14])	ED50 [15]	Virus rating [16]	ED50 [17]	Virus rating [18]	ED50 (Human alphaherpesvirus 1 [19])
Cl.Nc1nc(=O)n([C@@H]2O[C@H](CO)[C@@H](O)[C@H]2O)cc1F	20 µM	2.1	1	< 0.5 µM	2.6 µM	3 µM	0.8	5e-05 µM	1.3	130 µM										
Nc1ccn([C@@H]2O[C@H](CO)[C@@H](O)[C@@H]2O)c(=O)n1 [CYTARABINE]	0.34 µM	2.7	2.7	1.1 µM	2.5 µM	1.2 µM	0	0.34 µM	2.8	> 500 µM	0.0005 mM									
N.Nc1nc(=O)n([C@@H]2O[C@@H]3CO[PH](O)(O)O[C@H]3[C@H]2O)cc1I	> 5000 µM	0	0	> 5000 µM			0	> 5000 µM	0	> 5000 µM	2 mM l-1 and 5 mM l-1	> 5000 µM	0	inactive	inactive	> 5000 µM	0	> 5000 µM	0.2	
N.Nc1nc(=O)n([C@@H]2O[C@@H]3CO[PH](O)(O)O[C@H]3[C@H]2O)cc1Cl	> 5000 µM	0.1	0	> 5000 µM			0	> 5000 µM	0	> 5000 µM	5 mM	> 5000 µM	0	inactive	inactive	> 5000 µM	0	> 5000 µM	0	
Nc1nc(=O)[nH]cc1F [FLUCYTOSINE]	> 5000 µM	0.5	0	> 5000 µM			0.4	> 5000 µM	0	> 5000 µM	5 mM			inactive	inactive					
Nc1nc(=O)n([C@@H]2O[C@H](COP(=O)(O)O)[C@@H](O)[C@H]2O)cc1F		2	1.2	< 0.5 µM	3.4 µM	3.1 µM	1	9e-05 µM	1.4	20 µM										20 µM
N.Nc1nc(=O)n([C@@H]2O[C@@H]3CO[PH](O)(O)O[C@H]3[C@H]2O)cc1Br	> 5000 µM	0.2	0.1	5000 µM			0	5000 µM	0.1	> 5000 µM	2 mM l-1 and 5 mM l-1	> 5000 µM	0	inactive	inactive	> 5000 µM	0	> 5000 µM	0	
N.Nc1nc(=O)n([C@@H]2O[C@@H]3CO[PH](O)(O)O[C@H]3[C@H]2O)cc1F	220 µM	0.9	0.6	92 µM	0.31 µM	0.31 µM	0.1	290 µM	0.6	> 5000 µM	0.2 mM l-1 and 0.5 mM l-1	> 5000 µM	0			> 5000 µM	0	5000 µM	0.2	
